From ChEMBL document CHEMBL5620421, “2,6-Disubstituted 7-(naphthalen-2-ylmethyl)-7H-purines as a new class of potent antitubercular agents inhibiting DprE1” (Eur J Med Chem, 2023)
In brackets after ≈: the same amount, converted by molar mass. Activity calls are given as the source filed them. No cut-off for these calls is given here.

How the values were obtained:
HepG2 = test: Cytotoxicity against human HepG2 cells incubated for 24 hrs by MTT assay; type: functional, cell-based; conditions: HepG2, 24 h
In short: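 HepG2 cells in DMEM with 10% FBS, seeded at 15 × 10³ cells/well and attached overnight. Exposed for 24 h to serial dilutions prepared from DMSO stocks, final DMSO ≤1%. Then given fresh medium with 0.5 mg/mL MTT for 1 h at 37 °C. Formazan dissolved in DMSO and read at 570 nm. IC50 from 4-parameter nonlinear regression; three independent experiments in triplicate, mean ± SD.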

Escherichia coli = test: Antibacterial activity against Escherichia coli A1235 assessed as inhibition of bacterial growth incubated for 24 to 48 hrs by microdilution broth method; type: functional, organism-based; conditions: time 24-48 hrs
In short: (§1)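 Clinical isolates kept at –70 °C and subcultured twice on Mueller-Hinton agar, using the second subculture. Broth microdilution in Mueller-Hinton broth at pH 7.4 with two-fold serial compound dilutions and DMSO ≤1% final. Inoculum was 10 μL of a 1.5 × 10⁸ CFU/mL suspension. Incubated at 36 °C ± 1 °C and read at 24 h and 48 h. MIC taken as 95% growth inhibition.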

[1] = Selectivity index, ratio of IC50 for cytotoxicity against human HepG2 cells by MTT assay to MIC99 for antitubercular activity against Mycobacterium tuberculosis CNCTC My 331/88 (H37Rv) assessed as inhibition of bacterial growth measured after 14 days of incubation; type: functional; conditions: time 14 day
In short: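 HepG2 cells, 15 × 10³/well, were attached overnight and exposed 24 h to serial dilutions (DMSO ≤1%). Read by MTT at 0.5 mg/mL for 1 h and 570 nm. IC50 from 4-parameter regression, three independent experiments in triplicate. SI is HepG2 IC50 divided by H37Rv MIC99.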

Staphylococcus aureus [2] = test: Antibacterial activity against methicilin-resistant Staphylococcus aureus C1923 assessed as inhibition of bacterial growth incubated for 24 to 48 hrs by microdilution broth method; type: functional, organism-based; conditions: time 24-48 hrs
In short: (§2)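 Clinical isolates, stored at −70 °C, were passaged twice on Mueller-Hinton agar. Broth microdilution in Mueller-Hinton broth, pH 7.4, with twofold serial dilutions. DMSO was at most 1% final. Inoculum 1.5 × 10⁸ CFU/mL suspension. MIC is 95% growth inhibition, read after 24 and 48 h at 36 °C.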

Pseudomonas aeruginosa = test: Antibacterial activity against multidrug-resistant Pseudomonas aeruginosa A1245 assessed as inhibition of bacterial growth incubated for 24 to 48 hrs by microdilution broth method; type: functional, organism-based; conditions: time 24-48 hrs; in short: as §2
Enterococcus faecium = test: Antibacterial activity against vancomycin-resistant Enterococcus faecium assessed as inhibition of bacterial growth incubated for 24 to 48 hrs by microdilution broth method; type: functional, organism-based; conditions: time 24-48 hrs; in short: as §2
[3] = tested on: Mycobacterium tuberculosis; test: Antitubercular activity against Mycobacterium tuberculosis CNCTC My 331/88 (H37Rv) assessed as inhibition of bacterial growth measured after 14 days of incubation by Sulas semisynthetic medium based assay; type: functional; conditions: 336 h, time 14 day
In short: (§3)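 Micromethod MIC in Sula's semisynthetic medium. MIC is the lowest concentration inhibiting >99% of the mycobacterial population. Isoniazid was the standard drug.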

[4] = tested on: Staphylococcus epidermidis; test: Antibacterial activity against Staphylococcus epidermidis C1936 assessed as inhibition of bacterial growth incubated for 24 to 48 hrs by microdilution broth method; type: functional, organism-based; conditions: time 24-48 hrs; in short: as §1
Mycobacterium avium [5] = test: Antitubercular activity against Mycobacterium avium CNCTC My 330/88 assessed as inhibition of bacterial growth measured after 21 days of incubation by Sulas semisynthetic medium based assay; type: functional; conditions: CNCTC My 330/88, 504 h, time 21 day
In short: (§4)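 M. avium was tested by the micromethod in Sula's semisynthetic medium. Compounds in DMSO at 1000 to 0.5 μmol/L. Incubation at 37 °C, read at 14 and 21 days. MIC is the lowest concentration giving >99% growth inhibition.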

Klebsiella pneumoniae [6] = test: Antibacterial activity against ESBL positive Klebsiella pneumoniae C1914 assessed as inhibition of bacterial growth incubated for 24 to 48 hrs by microdilution broth method; type: functional, organism-based; conditions: time 24-48 hrs; in short: as §1
Mycobacterium avium [7] = test: Antitubercular activity against Mycobacterium avium CNCTC My 330/88 assessed as inhibition of bacterial growth measured after 14 days of incubation by Sulas semisynthetic medium based assay; type: functional; conditions: CNCTC My 330/88, 336 h, time 14 day; in short: as §4
Mycobacterium kansasii [8] = test: Antitubercular activity against Mycobacterium kansasii CNCTC My 235/80 assessed as inhibition of bacterial growth measured after 14 days of incubation by Sulas semisynthetic medium based assay; type: functional; conditions: CNCTC My 235/80, 336 h, time 14 day
In short: (§5)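 Micromethod in Sula's semisynthetic medium. MIC is the lowest concentration inhibiting >99% of the mycobacterial population. Isoniazid was the standard.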

Mycobacterium kansasii [9] = test: Antitubercular activity against Mycobacterium kansasii CNCTC My 235/80 assessed as inhibition of bacterial growth measured after 21 days of incubation by Sulas semisynthetic medium based assay; type: functional; conditions: CNCTC My 235/80, 504 h, time 21 day; in short: as §5
Klebsiella pneumoniae [10] = test: Antibacterial activity against ESBL negative Klebsiella pneumoniae C1950 assessed as inhibition of bacterial growth incubated for 24 to 48 hrs by microdilution broth method; type: functional, organism-based; conditions: time 24-48 hrs; in short: as §1
Staphylococcus aureus [11] = test: Antibacterial activity against Staphylococcus aureus C1947 assessed as inhibition of bacterial growth incubated for 24 to 48 hrs by microdilution broth method; type: functional, organism-based; conditions: time 24-48 hrs; in short: as §1
Mycobacterium kansasii [12] = test: Antitubercular activity against Mycobacterium kansasii CNCTC My 235/80 assessed as inhibition of bacterial growth measured after 7 days of incubation by Sulas semisynthetic medium based assay; type: functional; conditions: CNCTC My 235/80, 168 h, time 7 day; in short: as §5
[13] = tested on: Mycobacterium tuberculosis; test: Antitubercular activity against Mycobacterium tuberculosis CNCTC My 331/88 (H37Rv) assessed as inhibition of bacterial growth measured after 21 days of incubation by Sulas semisynthetic medium based assay; type: functional; conditions: 504 h, time 21 day; in short: as §3

| Structure (SMILES) | IC50 (HepG2) [µM] | Activity (Escherichia coli) | Selectivity Index [1] | Activity (Staphylococcus aureus [2]) | Activity (Pseudomonas aeruginosa) | Activity (Enterococcus faecium) | MIC99 [3] [µM] | Activity [4] | MIC99 (Mycobacterium avium [5]) [µM] | Activity (Klebsiella pneumoniae [6]) | MIC99 (Mycobacterium avium [7]) [µM] | MIC99 (Mycobacterium kansasii [8]) [µM] | MIC99 (Mycobacterium kansasii [9]) [µM] | Activity (Klebsiella pneumoniae [10]) | Activity (Staphylococcus aureus [11]) | MIC99 (Mycobacterium kansasii [12]) [µM] | MIC99 [13] [µM] |
| --- | --- | --- | --- | --- | --- | --- | --- | --- | --- | --- | --- | --- | --- | --- | --- | --- | --- |
| CCCNc1nc(N2CCOCC2)nc2ncn(Cc3ccc4ccccc4c3)c12 | 40.5 | inactive | 10.1 | inactive | inactive | inactive | 4 (≈ 1.61 µg/mL) | inactive | 125 (≈ 50.3 µg/mL) | inactive | 125 (≈ 50.3 µg/mL) | 8 (≈ 3.22 µg/mL) | 16 (≈ 6.44 µg/mL) | inactive | inactive | 8 (≈ 3.22 µg/mL) | 4 (≈ 1.61 µg/mL) |
| CNc1nc(N2CCOCC2)nc2ncn(Cc3ccc4ccccc4c3)c12 | 58.8 | inactive | 14.7 | inactive | inactive | inactive | 4 (≈ 1.5 µg/mL) | inactive | > 500 | inactive | > 500 | 8 (≈ 3 µg/mL) | 8 (≈ 3 µg/mL) | inactive | inactive | 8 (≈ 3 µg/mL) | 4 (≈ 1.5 µg/mL) |
| CN(c1nc2ncn(Cc3ccc4ccccc4c3)c2c(=O)[nH]1)C1CC1 | > 125 | inactive | >7.8 | inactive | inactive | inactive | 16 (≈ 5.53 µg/mL) | inactive | > 500 | inactive | > 500 | 250 (≈ 86.4 µg/mL) | 500 (≈ 173 µg/mL) | inactive | inactive | 125 (≈ 43.2 µg/mL) | 16 (≈ 5.53 µg/mL) |
| CCNc1nc(N2CCOCC2)nc2ncn(Cc3ccc4ccccc4n3)c12 | 96.4 | inactive | 24.08 | inactive | inactive | inactive | 4 (≈ 1.56 µg/mL) | inactive | > 250 | inactive | > 250 | 64 (≈ 24.9 µg/mL) | 64 (≈ 24.9 µg/mL) | inactive | inactive | 64 (≈ 24.9 µg/mL) | 8 (≈ 3.12 µg/mL) |
| CC(C)c1ccc(Cn2cnc3nc(N4CCOCC4)[nH]c(=O)c32)cc1 | > 125 | inactive | >7.8 | inactive | inactive | inactive | 16 (≈ 5.65 µg/mL) | inactive | > 500 | inactive | > 500 | > 500 | > 500 | inactive | inactive | > 500 | 32 (≈ 11.3 µg/mL) |
| CCSc1nc(N2CCOCC2)nc2ncn(Cc3ccc4ccccc4c3)c12 | 64.2 | inactive | 16.1 | inactive | inactive | inactive | 4 (≈ 1.62 µg/mL) | inactive | > 500 | inactive | > 500 | 64 (≈ 26 µg/mL) | 125 (≈ 50.7 µg/mL) | inactive | inactive | 32 (≈ 13 µg/mL) | 4 (≈ 1.62 µg/mL) |
| CCN(CC)c1nc2ncn(Cc3ccc4ccccc4c3)c2c(=O)[nH]1 |  | inactive |  | inactive | inactive | inactive | > 500 | inactive | > 500 | inactive | > 500 | > 500 | > 500 | inactive | inactive | > 500 | > 500 |
